Test results taken from ChEMBL document CHEMBL1156068, “Synthesis, pharmacological and antiviral activity of 1,3-thiazepine derivatives” (Eur J Med Chem, 2009).
pEC50: −log10 of the molar value. Activity calls are given as the source filed them.

Legend:
Mus musculus [1] = assay: Antinociceptive activity in Swiss albino mouse assessed as protection against acetic acid-induced abdominal constriction at 200 mg/kg, ip measured for 10 mins by writhing test; type: functional, organism-based; set-up: dose 200 mg/kg; conditions: Abdomen
Mus musculus [2] = species: Mus musculus; assay: Decrease in body temperature in normothermic Swiss albino mouse within 60 to 120 mins; type: ADME, organism-based; conditions: in vivo
Mus musculus [3] = species: Mus musculus; assay: Decrease in body temperature in normothermic Swiss albino mouse within 30 to 90 mins; type: ADME, organism-based; conditions: in vivo
Mus musculus [4] = assay: Effect on pentylenetetrazole-induced tonic convulsion in Swiss albino mouse at 200 mg/kg, ip; type: functional, organism-based; set-up: dose 200 mg/kg
Summary of the method: (§1)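 Mice pretreated i.p. with compound (200 mg kg-1, 0.5% methylcellulose suspension, 60 min), then pentylenetetrazole 110 mg kg-1 s.c. Scored as number of mice with clonic seizures, tonic convulsions, and deaths. Chi-square test with Yates correction.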

[5] = tested on: Respiratory syncytial virus; assay: Antiviral activity against Respiratory syncytial virus infected in african green monkey Vero76 cells after 5 days by plaque reduction assay; type: functional, organism-based; conditions: Vero 76
Summary of the method: (§2)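 Vero 76 monolayers (2×10^5 cells/well, overnight) infected to give 50–100 PFU/well. Unadsorbed virus removed, then DMEM with 1% FCS, 0.75% methylcellulose and serial compound dilutions added. Incubated at 37 °C for 3 days (CVB-2, HSV-1) or 5 days (RSV). Fixed and stained with 50% ethanol/0.8% crystal violet in PBS; plaques counted.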

Yellow fever virus = assay: Antiviral activity against Yellow fever virus infected in BHK-21 cells assessed as protection against virus induced cytopathogenicity after 3 to 4 days by MTT assay; type: functional, organism-based
Summary of the method: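 BHK cells were seeded at 5 × 10^4 per well and grown overnight to monolayers, then infected at m.o.i. 0.01 in serum-free medium. One hour later, MEM Earle's with 1% FCS (final) and serial compound dilutions were added. After 3–4 days at 37 °C, viability was read by MTT. EC50 is the concentration giving 50% protection from virus-induced cytopathogenicity.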

Mus musculus [6] = assay: Effect on motor coordination in Swiss albino mouse at 200 mg/kg, ip by rotarod test; type: ADME, organism-based; set-up: dose 200 mg/kg, route intraperitoneal; conditions: in vivo
Mus musculus [7] = assay: Depression of spontaneous locomotor activity in Swiss albino mouse at 0.1 times LD50, ip dose measured for 30 mins; type: functional, organism-based
Summary of the method: (§3)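 Spontaneous locomotion of single male Albino Swiss mice recorded in photoresistor actometers for 30 min. Compound given i.p. at 0.05 or 0.1 LD50 as 0.5% methylcellulose suspension 60 min before test. Vehicle controls. Student's t-test.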

Mus musculus [8] = assay: Effect on pentylenetetrazole-induced clonic seizures in Swiss albino mouse at 200 mg/kg, ip; type: functional, organism-based; set-up: dose 200 mg/kg; summary of the method: as §1
Mus musculus [9] = assay: Depression of spontaneous locomotor activity in Swiss albino mouse at 0.05 times LD50, ip dose measured for 30 mins; type: functional, organism-based; summary of the method: as §3
Vaccinia virus = assay: Antiviral activity against Vaccinia virus infected in african green monkey Vero76 cells after 3 days by plaque reduction assay; type: functional, organism-based; conditions: Orthopoxvirus vaccinia; Vero 76
Mus musculus [10] = assay: Effect on motor coordination in Swiss albino mouse at 200 mg/kg, ip by chimney test; type: ADME, organism-based; set-up: dose 200 mg/kg, route intraperitoneal; conditions: in vivo
Poliovirus 1 = assay: Antiviral activity against Poliovirus type 1 Sabin infected in african green monkey Vero76 cells after 2 days by plaque reduction assay; type: functional, cell-based; conditions: Vero 76
Mus musculus [11] = assay: Acute toxicity in ip dosed Swiss albino mouse assessed as mortality within 48 hrs; type: organism-based; conditions: in vivo
Summary of the method: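 Male Albino Swiss mice (18–30 g) received compound i.p. as a suspension in 0.5% aqueous methylcellulose, 10 mL kg-1. LD50 was calculated by the Litchfield–Wilcoxon method from mortality within 48 h.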

[12] = tested on: Bovine viral diarrhea virus 1; assay: Antiviral activity against Bovine viral diarrhea virus infected in MDBK cells assessed as protection against virus induced cytopathogenicity after 3 to 4 days by MTT assay; type: functional, organism-based
Summary of the method: (§4)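 Monolayers were grown overnight at 37 °C, 5% CO2: MDBK at 3×10^4 cells/well, BHK at 5×10^4 cells/well. Cells infected at m.o.i. 0.01. After 1 h, serial compound dilutions added in MEM with 1% FCS. Viability read by MTT after 3–4 days at 37 °C. EC50 is the concentration giving 50% protection from cytopathogenicity.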

Mus musculus [13] = assay: Decrease in 5-hydroxytryptophan-induced head twitch in Swiss albino mouse at 200 mg/kg, ip measured for 6 two mins interval; type: functional, organism-based; set-up: dose 200 mg/kg
Human alphaherpesvirus 1 = assay: Antiviral activity against HSV1 infected in african green monkey Vero76 cells after 3 days by plaque reduction assay; type: functional, organism-based; conditions: Vero 76; summary of the method: as §2
[14] = Cytotoxicity against human MT4 cells assessed as reduction of cell viability after 96 hrs by MTT assay; type: cell-based
Summary of the method: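 Exponentially growing, mock-infected MT-4 cells were seeded at 1×10^5 cells mL-1 in RPMI-1640 with 10% FCS and penicillin/streptomycin, with serial compound dilutions. Incubated 96 h at 37 °C, 5% CO2, then viability read by MTT. CC50 is the concentration reducing viability by 50%.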

[15] = tested on: Mammalian orthoreovirus 1; assay: Antiviral activity against Reo virus type-1 infected in BHK-21 cells assessed as protection against virus induced cytopathogenicity after 3 to 4 days by MTT assay; type: functional, organism-based; summary of the method: as §4
Mus musculus [16] = assay: Effect on amphetamine-induced hyperactivity in Swiss albino mouse at 5 mg/kg, sc administered 30 mins before amphetamine challenge; type: functional, organism-based; set-up: dose 5 mg/kg
Summary of the method: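 Mice received compound i.p. (0.1 LD50, 0.5% methylcellulose suspension) 60 min before test. Amphetamine 5 mg kg-1 s.c. was given 30 min before test. Locomotion of single male Albino Swiss mice recorded in photoresistor actometers for 30 min. Vehicle controls. Student's t-test.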

[17] = tested on: Human immunodeficiency virus 1; assay: Antiviral activity against wild type HIV1 3B infected in human MT4 cells assessed as protection against virus induced cytopathogenicity after 4 days by MTT assay; type: functional, organism-based; conditions: Human immunodeficiency virus 1, 3B, MT4, 96 h
Summary of the method: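 MT-4 cells (1×10^4/well) in RPMI with serial compound dilutions were infected with HIV-1 (100 CCID50; m.o.i. 0.01). After 4 days, viability was measured by MTT. EC50 is the concentration giving 50% protection from virus-induced cytopathogenicity. Compounds were prepared as 100 mM DMSO stocks diluted in medium.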

Coxsackievirus B2 = assay: Antiviral activity against Coxsackie virus B2 infected in african green monkey Vero76 cells after 3 days by plaque reduction assay; type: functional, organism-based; conditions: Vero 76; summary of the method: as §2
[18] = tested on: Vesicular stomatitis virus; assay: Antiviral activity against Vesicular stomatitis virus infected in african green monkey Vero76 cells after 2 days by plaque reduction assay; type: functional, organism-based; conditions: Vero 76

CC(C)C12C=CC(C)(CC1)C1C(=O)N(N3CCCCS/C3=N\c3ccc(Cl)c(Cl)c3)C(=O)C12 (stereo unspecified)
active: Activity (Mus musculus [7]) | Activity (Mus musculus [13])
inactive: Activity (Mus musculus [1]) | Activity (Mus musculus [4]) | Activity [5] | Activity (Yellow fever virus) | Activity (Mus musculus [8]) | Activity (Mus musculus [9]) | Activity (Vaccinia virus) | Activity (Poliovirus 1) | Activity [12] | Activity (Human alphaherpesvirus 1) | Activity [15] | Activity (Mus musculus [16]) | Activity (Coxsackievirus B2) | Activity [18]
Toxic: Activity (Mus musculus [2]) | Activity (Mus musculus [3])
Non-toxic: Activity (Mus musculus [6]) | Activity (Mus musculus [10])
> 100 µM: CC50 at 96 h [14]
< 4.00: pEC50 [17]
Active: Activity (Mus musculus [11])

CC(C)C12C=CC(C)(CC1)C1C(=O)N(NC(=S)Nc3ccc(Cl)c(Cl)c3)C(=O)C12 (stereo unspecified)
59 µM: CC50 at 96 h [14]
< 4.23: pEC50 [17]
inactive: Activity [5] | Activity (Yellow fever virus) | Activity (Vaccinia virus) | Activity (Poliovirus 1) | Activity [12] | Activity (Human alphaherpesvirus 1) | Activity [15] | Activity (Coxsackievirus B2) | Activity [18]

CC1=CC2C(C(C)C)CC1C1C(=O)N(N3CCCCS/C3=N\Cc3ccccc3)C(=O)C21 (stereo unspecified)
inactive: Activity [5] | Activity (Yellow fever virus) | Activity (Vaccinia virus) | Activity (Poliovirus 1) | Activity [12] | Activity (Human alphaherpesvirus 1) | Activity [15] | Activity (Coxsackievirus B2) | Activity [18]
< 4.33: pEC50 [17]
47 µM: CC50 at 96 h [14]

C=CCNC(=S)NN1C(=O)C2C3CC(C(C)C)C(C=C3C)C2C1=O (stereo unspecified)
inactive: Activity [5] | Activity (Yellow fever virus) | Activity (Vaccinia virus) | Activity (Poliovirus 1) | Activity [12] | Activity (Human alphaherpesvirus 1) | Activity [15] | Activity (Coxsackievirus B2) | Activity [18]
> 100 µM: CC50 at 96 h [14]
< 4.00: pEC50 [17]

CC1=CC2C(C(C)C)CC1C1C(=O)N(NC(=S)Nc3ccc(I)cc3)C(=O)C21 (stereo unspecified)
< 4.35: pEC50 [17]
45 µM: CC50 at 96 h [14]
inactive: Activity [5] | Activity (Yellow fever virus) | Activity (Vaccinia virus) | Activity (Poliovirus 1) | Activity [12] | Activity (Human alphaherpesvirus 1) | Activity [15] | Activity (Coxsackievirus B2) | Activity [18]

CC1=CC2C(C(C)C)CC1C1C(=O)N(N3CCCCS/C3=N\c3ccc(F)cc3)C(=O)C21 (stereo unspecified)
inactive: Activity [5] | Activity (Yellow fever virus) | Activity (Vaccinia virus) | Activity (Poliovirus 1) | Activity [12] | Activity (Human alphaherpesvirus 1) | Activity [15] | Activity (Coxsackievirus B2) | Activity [18]
< 4.31: pEC50 [17]
49 µM: CC50 at 96 h [14]

C=CC/N=C1\SCCCCN1N1C(=O)C2C3CC(C(C)C)C(C=C3C)C2C1=O (stereo unspecified)
59 µM: CC50 at 96 h [14]
< 4.23: pEC50 [17]
inactive: Activity [5] | Activity (Yellow fever virus) | Activity (Vaccinia virus) | Activity (Poliovirus 1) | Activity [12] | Activity (Human alphaherpesvirus 1) | Activity [15] | Activity (Coxsackievirus B2) | Activity [18]

CC1=CC2C(C(C)C)CC1C1C(=O)N(N3CCCCS/C3=N\c3ccc(I)cc3)C(=O)C21 (stereo unspecified)
< 4.66: pEC50 [17]
inactive: Activity [5] | Activity (Yellow fever virus) | Activity (Vaccinia virus) | Activity (Poliovirus 1) | Activity [12] | Activity (Human alphaherpesvirus 1) | Activity [15] | Activity (Coxsackievirus B2) | Activity [18]
22 µM: CC50 at 96 h [14]

CC1=CC2C(C(C)C)CC1C1C(=O)N(N3CCCCS/C3=N\c3ccc(C)cc3)C(=O)C21 (stereo unspecified)
inactive: Activity (Mus musculus [1]) | Activity (Mus musculus [4]) | Activity [5] | Activity (Yellow fever virus) | Activity (Mus musculus [8]) | Activity (Mus musculus [9]) | Activity (Vaccinia virus) | Activity (Poliovirus 1) | Activity [12] | Activity (Mus musculus [13]) | Activity (Human alphaherpesvirus 1) | Activity [15] | Activity (Mus musculus [16]) | Activity (Coxsackievirus B2) | Activity [18]
Non-toxic: Activity (Mus musculus [6]) | Activity (Mus musculus [10])
Toxic: Activity (Mus musculus [2]) | Activity (Mus musculus [3])
Active: Activity (Mus musculus [11])
active: Activity (Mus musculus [7])
